Experiment [1] deals with Mycobacterium tuberculosis. Put plainly: Antibacterial activity against wild type Mycobacterium tuberculosis CDC1551 incubated for 10 days by resazurin dye based microtiter plate assay. It counts as functional. The settings on record: CDC1551, 240 h, time 10 day. In short, it runs like this: (§1)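 MIC in 7H9-ADC-Tween 80 medium. Strains (CDC1551 WT, rv0443 KO) grown to mid-log (OD600 ~0.8), diluted to OD600 0.01, exposed to serial antibiotic dilutions for 10 days at 37 °C; MIC read by resazurin blue test.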
On the technique in general: Resazurin is reduced to fluorescent resorufin, in cell work by metabolically active cells.

Experiment [2] concerns Mycobacterium tuberculosis. Briefly: Antibacterial activity against Mycobacterium tuberculosis rv0443 knockout strain incubated for 10 days by resazurin dye based microtiter plate assay. The experiment is classed as functional. The settings on record: rv0443, 240 h, time 10 day. In short, it runs like this:
as §1

The record followed here is ChEMBL document CHEMBL5252635, “The Mycobacterium tuberculosis mycothiol S-transferase is divalent metal-dependent for mycothiol binding and transfer” (2023).

Converted amounts (≈) assume the structure as drawn.

Take `CO[C@H]1/C=C/O[C@@]2(C)Oc3c(C)c(O)c4c(O)c(c(/C=N/N5CCN(C)CC5)c(O)c4c3C2=O)NC(=O)/C(C)=C\C=C\[C@H](C)[C@H](O)[C@@H](C)[C@@H](O)[C@@H](C)[C@H](OC(C)=O)[C@@H]1C` [RIFAMPIN]: the minimal inhibitory concentration (MIC) in experiment [1] and in experiment [2] was 2.5 ng/mL (≈ 3.04 nM) throughout.
